Data set [1] can be described thus: Metabolic stability in human liver microsomes at 1 uM after 30 mins by LC/MS analysis. In kind it is ADME, Microsome. The settings on record: read-out: Stability. In short, it runs like this:
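Pooled human liver microsomes (0.5 mg/mL protein), compound at 1 μM, 1.2 mM NADPH, 100 mM phosphate pH 7.4, 37 °C with shaking for 30 min, in duplicate. Stopped with ice-cold acetonitrile containing internal standard, centrifuged, supernatant analysed by LC–MS/MS for % remaining.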
(Liver microsomes are vesicles of endoplasmic reticulum, rich in cytochrome P450 enzymes.)

A short description of data set [2]: Cmax in Sprague-Dawley rat at 3 mg/kg, ip. Format: ADME, organism-based. Details: dose 3 mg/kg, route intraperitoneal. The settings on record: in vivo.
A short description of data set [3]: AUClast in ICR mouse at 10 mg/kg, po. In kind it is ADME, organism-based. The settings on record: plasma. Further details: time 0 - last, dose 10 mg/kg, route oral.
For data set [4], the system named is Plasma. As to the kind of experiment: Metabolic stability in rat plasma at 0.5 ug/ml after 2 hrs by LC/MS analysis. In kind it is ADME, cell-free. Conditions: 2 h. In short, it runs like this: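 Drug-free rat plasma spiked from acetonitrile stock to 0.5 μg/mL, held at 37 °C with shaking for 0, 15, 30, 60 and 120 min. Quenched with 2 volumes of acetonitrile containing carbamazepine internal standard, centrifuged, supernatant quantified by LC–MS/MS.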

Data set [5] is described as follows: Cmax in ICR mouse at 10 mg/kg, po. In kind it is ADME, organism-based. Further details: dose 10 mg/kg, route oral. The settings on record: in vivo.
The test system of data set [6] is HT-22. As to the kind of experiment: Inhibition of mPTP in mouse HT22 cells assessed as recovery in amyloid beta-suppressed ATP level at 5 uM incubated for 10 mins prior to amyloid beta-challenge measured for 7 hrs relative to control. Details: scale not given: the % may be the effect or the level left. In kind it is cell-based. In short, it runs like this: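 HT-22 mouse hippocampal cells, grown in DMEM with 10% FBS at 37 °C and 5% CO2, were seeded the day before. Compound (10 µM solution) added 10 min before amyloid beta 1-42 (10 µM solution), then 7 h at 37 °C. Lysates normalised to equal protein by BCA, and ATP measured with a luciferase kit. % recovery is relative to the amyloid-treated vehicle. Viability is from ATP without amyloid beta.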

Data set [7] in a line: Cytotoxicity against mouse […] cells assessed as cell viability at 10 uM after 24 hrs by MTT assay. Format: cell-based. The settings on record: read-out: Activity. Background: Tetrazolium assays rely on reduction of a dye to a coloured formazan, in cell work by metabolically active cells.
Data set [8] can be described thus: Ratio of drug uptake in brain to drug uptake in plasma in ICR mouse at 10 mg/kg, po. Details: dose 10 mg/kg, route oral. Format: ADME, organism-based. Conditions: read-out: BPR.
The nature of data set [9]: Terminal half life in Sprague-Dawley rat at 3 mg/kg, ip. Format: ADME, organism-based. Details: dose 3 mg/kg, route intraperitoneal. Conditions: in vivo, read-out: beta t1/2.
A short description of data set [10]: AUClast in Sprague-Dawley rat at 3 mg/kg, ip. In kind it is ADME, organism-based. Details: dose 3 mg/kg, route intraperitoneal, time 0 - last. The settings on record: plasma.
A short description of data set [11]: Cytotoxicity against mouse […] cells assessed as cell viability at 5 uM. Format: cell-based. The settings on record: HT22 cells, read-out: Activity.
Data set [12] can be described thus: Tmax in ICR mouse at 10 mg/kg, po. In kind it is ADME, organism-based. Details: dose 10 mg/kg, route oral. Conditions: in vivo.
Data set [13] concerns HT-22. As to the kind of experiment: Neuroprotective activity against in mouse HT22 cells assessed as inhibition of amyloid beta-induced toxicity at 10 uM incubated for 10 mins prior to amyloid beta-challenge measured after 24 hrs by MTT assay. Format: functional. In short, it runs like this:
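HT-22 mouse hippocampal cells (DMEM, 10% FBS), 5000 per well, seeded a day before. Compound solution at 10 μM added 10 min before amyloid beta 1–42 solution at 10 μM, then 24 h at 37 °C. MTT 2 h, then acidified Triton/isopropanol for 1 h at RT, A570. Vehicle subtracted; % inhibition versus Aβ-treated vehicle; viability from wells without Aβ.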

Data set [14] can be described thus: AUC (0 to infinity) in Sprague-Dawley rat at 3 mg/kg, ip. In kind it is ADME, organism-based. Details: dose 3 mg/kg, route intraperitoneal, time infinity. Conditions: plasma.
Data set [15] can be described thus: Tmax in Sprague-Dawley rat at 3 mg/kg, ip. Format: ADME, organism-based. Further details: dose 3 mg/kg, route intraperitoneal. Conditions: in vivo.
Data set [16] relates to HT-22. In words: Inhibition of mPTP in mouse HT22 cells assessed as reduction in amyloid beta-induced mitochondrial membrane damage at 10 uM incubated for 10 mins prior to amyloid beta-challenge measured every 1 hr for 3 hrs by JC-1 based fluorometric analysis. In kind it is cell-based. Details: scale not given: the % may be the effect or the level left. In short, it runs like this: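 HT-22 cells, 30,000 per well, seeded a day earlier, loaded with 7.5 μM JC-1 (final) in phenol red-free Opti-MEM for 1 h 15 min at 37 °C, then PBS-washed. Compound solution at 10 μM for 10 min at 37 °C, then amyloid beta 1–42 solution at 10 μM. Red (ex/em 530/580) and green (485/530) fluorescence read hourly for 3 h. Green/red ratio change normalised to vehicle as 100%.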

We go through one compound from ChEMBL document CHEMBL2331084, “Synthesis and evaluation of oxime derivatives as modulators for amyloid beta-induced mitochondrial dysfunction” (Eur J Med Chem, 2013).

`C(=N\OC1CN2CCC1CC2)/c1ccccc1OCc1ccccc1` (stereo unspecified): the remaining at 0.5 h, 1 µM in data set [1] came to 85%. Moreover, the Cmax in data set [2] was 524 ng/mL; in data set [5], 330 ng/mL. Also, the values for the AUC(0-t) in data set [3] and in [10] were 525 ng·h/mL and 930 ng·h/mL, respectively. Also, the Stability result in data set [4] is “Stable”. In addition, the Activity was 13% in data set [6] and 59% in [16]. In addition, the viability at 24 h, 10 µM in data set [7] came out at 84%. In addition, the Kp in data set [8] came out at 273. Further, the half-life in data set [9] is 366 min. The viability at 5 µM in [11] stood at 92%. Moreover, the Tmax is 5 min in data set [12] and 25 min in [15]. Also, the inhibition at 10 µM in data set [13] was found to be 0%. Moreover, the area under the curve AUC(0-inf) in [14] was 990 ng·h/mL.

A word on the Cmax: it is the maximum level reached in the sampled fluid or tissue. As a reminder, the AUC(0-t) is the area under the concentration-time curve up to a stated or last time point. Broadly, the Tmax is the time at which the peak concentration occurs. For orientation: inhibition means the relative decrease from the control value, in per cent. One may read the AUC(0-inf) as total exposure, with the tail of the curve extrapolated.
